The values below come from ChEMBL document CHEMBL2429801, “3-Ylidenephthalides as a new class of transient receptor potential channel TRPA1 and TRPM8 modulators” (Bioorg Med Chem Lett, 2013).

Experiment [1] has as its target Transient receptor potential cation channel subfamily M member 8 (Rattus norvegicus) (UniProt Q8R455). The experiment in a line: Agonist activity at rat recombinant TRPM8 overexpressed in HEK293 cells assessed as induction of intracellular calcium influx by Fluo-4-AM dye-based spectrofluorimetric analysis relative to ionomycin. Format: cell-based. Also noted: concentration or dose not given beside the values. (Calcium assays in cells follow changes in intracellular calcium, usually with a dye or a luminescent sensor.)

The target of experiment [2] is T1, Transient receptor potential cation channel subfamily A member 1 (Rattus norvegicus, UniProt Q6RI86). In words: Antagonist activity at rat recombinant TRPA1 overexpressed in HEK293 cells assessed as inhibition of allyl isothiocyanate-induced intracellular calcium influx preincubated for 5 mins followed by allyl isothiocyanate challenge by Fluo-4-AM dye-based spectrofluorimetric analysis. It is filed as cell-based. In outline:
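Test compounds were preincubated for 5 min in the cuvette with Fluo-4-loaded rat TRPA1-HEK293 cells in Tyrode's buffer, followed by 100 µM AITC challenge.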

The target in experiment [3] is T2, Transient receptor potential cation channel subfamily M member 8 (Rattus norvegicus, UniProt Q8R455). In words: Antagonist activity at rat recombinant TRPM8 overexpressed in HEK293 cells assessed as inhibition of menthol-induced intracellular calcium influx preincubated for 5 mins followed by menthol challenge by Fluo-4-AM dye-based spectrofluorimetric analysis. It is filed as cell-based.
T2 sequence (Q8R455 whole entry): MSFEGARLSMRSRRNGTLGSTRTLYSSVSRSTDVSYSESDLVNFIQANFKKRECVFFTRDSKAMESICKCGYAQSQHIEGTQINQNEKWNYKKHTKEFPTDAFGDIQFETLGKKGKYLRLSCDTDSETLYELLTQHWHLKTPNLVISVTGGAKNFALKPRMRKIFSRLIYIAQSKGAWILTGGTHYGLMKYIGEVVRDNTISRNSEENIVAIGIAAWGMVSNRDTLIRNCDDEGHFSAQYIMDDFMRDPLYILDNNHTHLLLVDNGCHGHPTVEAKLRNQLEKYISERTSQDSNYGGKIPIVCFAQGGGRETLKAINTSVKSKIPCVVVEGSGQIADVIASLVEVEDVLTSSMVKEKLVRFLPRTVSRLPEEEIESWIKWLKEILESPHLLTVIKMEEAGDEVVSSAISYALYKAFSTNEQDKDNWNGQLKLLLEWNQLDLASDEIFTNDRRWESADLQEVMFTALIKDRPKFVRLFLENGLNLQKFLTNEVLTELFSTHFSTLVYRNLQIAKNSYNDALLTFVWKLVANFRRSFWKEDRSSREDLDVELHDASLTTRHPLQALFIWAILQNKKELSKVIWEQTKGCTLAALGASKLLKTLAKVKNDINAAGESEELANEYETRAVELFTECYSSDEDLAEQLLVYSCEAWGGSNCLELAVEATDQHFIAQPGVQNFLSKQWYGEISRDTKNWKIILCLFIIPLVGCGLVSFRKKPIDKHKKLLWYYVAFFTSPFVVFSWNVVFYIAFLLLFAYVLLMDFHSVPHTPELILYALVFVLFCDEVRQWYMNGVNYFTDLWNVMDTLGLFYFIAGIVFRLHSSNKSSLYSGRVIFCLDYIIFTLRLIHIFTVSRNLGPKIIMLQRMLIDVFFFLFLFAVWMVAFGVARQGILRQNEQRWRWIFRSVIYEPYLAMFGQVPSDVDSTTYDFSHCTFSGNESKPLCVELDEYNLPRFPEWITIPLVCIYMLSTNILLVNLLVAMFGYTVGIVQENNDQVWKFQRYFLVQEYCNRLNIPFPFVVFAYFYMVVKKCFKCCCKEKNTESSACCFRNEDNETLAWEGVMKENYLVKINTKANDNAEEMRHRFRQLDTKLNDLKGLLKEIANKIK

Experiment [4] concerns the target T1, Transient receptor potential cation channel subfamily A member 1. In words: Agonist activity at rat recombinant TRPA1 overexpressed in HEK293 cells assessed as induction of intracellular calcium influx by Fluo-4-AM dye-based spectrofluorimetric analysis. It is filed as cell-based.
In experiment [5] the target is T2, Transient receptor potential cation channel subfamily M member 8. The experiment in a line: Antagonist activity at rat recombinant TRPM8 overexpressed in HEK293 cells assessed as inhibition of icilin-induced intracellular calcium influx preincubated for 5 mins followed by icilin challenge by Fluo-4-AM dye-based spectrofluorimetric analysis. Format: cell-based.

Experiment [6] addresses Transient receptor potential cation channel subfamily A member 1 (Rattus norvegicus) (UniProt Q6RI86). The experiment in a line: Agonist activity at rat recombinant TRPA1 overexpressed in HEK293 cells assessed as induction of intracellular calcium influx by Fluo-4-AM dye-based spectrofluorimetric analysis relative to allyl isothiocyanate. Format: cell-based.
For experiment [7], the target named is T3, Transient receptor potential cation channel subfamily A member 1 (Homo sapiens, UniProt O75762). In words: Agonist activity at TRPA1 (unknown origin).
T3 sequence (O75762 whole entry): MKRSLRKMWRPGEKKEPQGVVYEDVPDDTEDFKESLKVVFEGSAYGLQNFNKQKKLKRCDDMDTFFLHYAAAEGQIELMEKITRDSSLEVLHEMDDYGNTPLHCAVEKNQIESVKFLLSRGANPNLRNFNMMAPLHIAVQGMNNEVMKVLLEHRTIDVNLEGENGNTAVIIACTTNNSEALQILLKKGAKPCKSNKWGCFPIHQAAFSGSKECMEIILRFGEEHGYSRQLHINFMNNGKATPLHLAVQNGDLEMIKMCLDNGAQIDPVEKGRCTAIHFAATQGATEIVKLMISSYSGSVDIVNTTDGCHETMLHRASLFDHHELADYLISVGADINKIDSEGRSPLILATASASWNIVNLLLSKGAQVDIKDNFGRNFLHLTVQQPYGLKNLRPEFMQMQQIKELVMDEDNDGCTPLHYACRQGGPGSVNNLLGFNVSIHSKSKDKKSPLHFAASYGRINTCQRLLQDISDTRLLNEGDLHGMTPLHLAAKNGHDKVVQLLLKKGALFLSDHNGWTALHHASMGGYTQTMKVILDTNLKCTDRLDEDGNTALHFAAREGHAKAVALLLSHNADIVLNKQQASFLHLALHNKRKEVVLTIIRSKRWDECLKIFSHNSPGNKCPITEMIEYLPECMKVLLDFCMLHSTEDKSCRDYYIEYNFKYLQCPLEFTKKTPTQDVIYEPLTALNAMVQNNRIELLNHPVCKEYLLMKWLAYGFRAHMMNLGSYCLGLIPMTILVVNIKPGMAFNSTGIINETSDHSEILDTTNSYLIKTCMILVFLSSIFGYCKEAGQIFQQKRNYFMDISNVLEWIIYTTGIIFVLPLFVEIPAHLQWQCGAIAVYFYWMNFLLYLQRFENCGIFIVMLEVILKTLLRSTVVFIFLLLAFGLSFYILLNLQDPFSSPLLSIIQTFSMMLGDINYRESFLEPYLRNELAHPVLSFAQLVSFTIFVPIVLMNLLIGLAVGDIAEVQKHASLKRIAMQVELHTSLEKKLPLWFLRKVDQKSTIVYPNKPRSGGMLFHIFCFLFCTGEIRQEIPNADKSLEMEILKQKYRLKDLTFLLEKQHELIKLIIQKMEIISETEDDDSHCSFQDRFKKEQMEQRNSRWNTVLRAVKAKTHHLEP
Experiment [8] addresses T2, Transient receptor potential cation channel subfamily M member 8. The experiment in a line: Agonist activity at rat recombinant TRPM8 overexpressed in HEK293 cells assessed as induction of intracellular calcium influx by Fluo-4-AM dye-based spectrofluorimetric analysis. It is filed as cell-based.
The target in experiment [9] is T3, Transient receptor potential cation channel subfamily A member 1. The experiment in a line: Antagonist activity at TRPA1 (unknown origin) assessed as inhibition of mustard oil-activated […]. In outline:
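Rat TRPA1 stably expressed in HEK293 cells grown in EMEM with 10% FBS. Cells were loaded with Fluo-4-AM (4 µM) for 1 h at room temperature, then suspended in Tyrode's buffer pH 7.4. Compound was added 5 min before 100 µM allyl isothiocyanate. Ca2+ fluorescence (ex 488/em 516 nm) was read at 25 °C, with the agonist-alone response set as 100%.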

Sequence of Transient receptor potential cation channel subfamily M member 8 (Rattus norvegicus) (Q8R455 whole entry, looked up): as the sequence (Q8R455 whole entry) above
T1 sequence (Q6RI86 whole entry): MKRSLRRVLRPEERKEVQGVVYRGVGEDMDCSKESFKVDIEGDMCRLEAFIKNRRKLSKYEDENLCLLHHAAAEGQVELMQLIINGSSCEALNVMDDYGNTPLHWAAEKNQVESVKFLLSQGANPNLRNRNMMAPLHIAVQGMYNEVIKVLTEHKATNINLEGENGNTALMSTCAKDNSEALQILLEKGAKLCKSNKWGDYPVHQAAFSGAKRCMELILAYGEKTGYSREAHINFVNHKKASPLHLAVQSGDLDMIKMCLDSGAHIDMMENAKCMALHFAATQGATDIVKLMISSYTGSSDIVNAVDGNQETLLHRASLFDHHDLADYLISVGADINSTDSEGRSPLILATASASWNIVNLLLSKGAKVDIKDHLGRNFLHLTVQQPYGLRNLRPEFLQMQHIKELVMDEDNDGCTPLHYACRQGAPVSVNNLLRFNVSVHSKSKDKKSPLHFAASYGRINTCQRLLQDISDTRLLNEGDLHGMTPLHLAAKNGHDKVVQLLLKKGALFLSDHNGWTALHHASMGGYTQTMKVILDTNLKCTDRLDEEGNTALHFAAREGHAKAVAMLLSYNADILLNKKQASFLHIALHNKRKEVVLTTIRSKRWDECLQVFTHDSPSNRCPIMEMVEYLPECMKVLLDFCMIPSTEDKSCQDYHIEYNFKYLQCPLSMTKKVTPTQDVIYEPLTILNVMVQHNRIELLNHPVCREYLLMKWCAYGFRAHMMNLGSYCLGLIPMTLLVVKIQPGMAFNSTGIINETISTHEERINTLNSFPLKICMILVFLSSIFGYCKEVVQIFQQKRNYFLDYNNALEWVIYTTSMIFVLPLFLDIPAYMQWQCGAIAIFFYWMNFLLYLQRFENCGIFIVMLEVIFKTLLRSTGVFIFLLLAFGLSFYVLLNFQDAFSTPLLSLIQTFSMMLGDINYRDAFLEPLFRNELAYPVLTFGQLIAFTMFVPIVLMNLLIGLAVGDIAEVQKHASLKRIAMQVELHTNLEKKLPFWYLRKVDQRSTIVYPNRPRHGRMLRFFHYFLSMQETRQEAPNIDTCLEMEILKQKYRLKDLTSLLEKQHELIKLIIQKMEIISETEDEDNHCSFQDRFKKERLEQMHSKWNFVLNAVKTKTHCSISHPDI
Sequence of Transient receptor potential cation channel subfamily A member 1 (Rattus norvegicus) (Q6RI86 whole entry): as above

Turning to `Cc1cc(C)c2c(c1)/C(=C/c1ccccc1)OC2=O`, the Efficacy was under 10% in experiment [1] and 117% in experiment [6]. The IC50 in experiment [2] is 0.8 µM; in experiment [3], 1.9 µM; in experiment [5], 1 µM. Moreover, the EC50 in experiment [4] worked out at 1.1 µM.
With `CCC/C=C1\OC(=O)c2ccccc21` [Z-butylidenephthalide], the IC50 in experiment [2] amounted to 44.5 µM; in experiment [3], 153 µM; in [5], 141 µM.
With `CCC/C=C1\OC(=O)c2ccccc21`, the Efficacy in [1] and in experiment [6] was under 10% in each case.
Consider `O=C1O/C(=C\c2ccccc2)c2ccccc21`, for which the Efficacy in [1] is under 10%; in [6], 93.6%. Further, the IC50 in experiment [2] was found to be 2.9 µM; in [3], 10.2 µM; in [5], 8.3 µM. In [4], the EC50 was 3 µM.
Regarding `CCC/C=C1\OC(=O)C2=C1CCC=C2` [LIGUSTILIDE], a half-maximal effect in experiment [7] (EC50) was put at 44 µM.
As for `O=C1O/C(=C\c2ccc(Cl)cc2)c2ccccc21`, the Efficacy in experiment [1] was under 10%; in experiment [6], 112%. The IC50 in experiment [2] is 1.5 µM; in [3] it was 48.1 µM; in experiment [5], 14.9 µM. In experiment [4], the EC50 was determined as 2 µM.
As to `COc1ccc(/C=C2\OC(=O)c3ccccc32)cc1`, the Efficacy in [1] was 12.9%; in experiment [6] it was 65.1%. Besides, the concentration for half-maximal inhibition (IC50) turned out to be 2.2 µM in [2], 11.3 µM in [3] and 3.4 µM in [5]. The values for the EC50 in [4] and in experiment [8] were 1.3 µM and 1.8 µM, respectively.
Turning to `CC/C=C1\OC(=O)c2c(C)cc(C)cc21`, the Efficacy is under 10% in experiment [1] and 43.7% in [6]. The half-maximal inhibitory concentration (IC50) in experiment [2] turned out to be 36.3 µM; in experiment [3], 12.1 µM; in [5], 7.7 µM. In addition, the EC50 in experiment [4] came to 15.8 µM.
In the case of `C=C1OC(=O)c2c(C)cc(C)cc21`, the Efficacy in [1] is under 10%; in experiment [6], 85.1%. Also, the figures for the IC50 in experiment [2], in experiment [3] and in [5] were 34 µM, 128 µM and 90.1 µM, respectively. In experiment [4], the EC50 came to 17.2 µM.
With `Cc1ccc(/C=C2\OC(=O)c3ccccc32)cc1`, the Efficacy in experiment [1] was under 10%; in experiment [6], 126%. For the same compound, the IC50 stood at 2.4 µM in [2], 25.1 µM in [3] and 7.2 µM in experiment [5]. The concentration for a half-maximal effect (EC50) in experiment [4] is 4.3 µM.
For the compound `C=C1OC(=O)c2cc(F)ccc21`, the results for the Efficacy in [1] and in [6] were under 10% and 10.2%, respectively. Moreover, the IC50 is over 100 µM in experiment [2], over 200 µM in experiment [3] and over 200 µM in experiment [5]. For the same compound, the EC50 in [4] turned out to be 32.2 µM.
`C/C=C1\OC(=O)c2ccc(OC)cc21`: the Efficacy in experiment [1] is under 10%; in experiment [6], 24.6%. Further, the values for the concentration for half-maximal inhibition (IC50) in experiment [2], in experiment [3] and in experiment [5] were over 100 µM, over 200 µM and 161 µM, respectively. The concentration giving a half-maximal response (EC50) in experiment [4] is 21.7 µM.
As for `CCC/C=C1\OC(=O)c2ccccc21` (mixture of isomers) [Z-butylidenephthalide], the IC50 in [9] was found to be 23 µM.

As a reminder, the IC50 is the point on the concentration scale where inhibition reaches its midpoint. For orientation: EC50 means the concentration needed to bring the measured effect to its halfway point.
